Assay results from article PMC9102048 (RSC Advances, 2022).
Read-outs that look alike come from different tables or passages of the source.

Key:
NIH3T3 cells [1] = test: CCK8 anti-proliferative assay, mouse fibroblast cell line; type: cell-based; details: for IC50: CCK8; for inhibition at 500 µM: NIH3T3, read-out: Inhibition% @ 0.5 mM; for inhibition at 1000 µM: NIH3T3, read-out: Inhibition% @ 1 mM; for proliferation (fixed cell morphology): NHI3T3, 0.050 mM for 24 h
How it was run: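 NIH3T3 cells in F12K/DMEM with 10% heat-inactivated FBS and penicillin/streptomycin. Log-phase cells seeded at 5 × 10^3 cells/well for 24 h, then exposed to a range of test-compound concentrations for 72 h. Single-point inhibition taken at 1 mM and 0.5 mM. CCK8 added for 1–4 h; absorbance read at 450 nm. IC50 by curve fitting; mean (±SD) of ≥3 independent determinations.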

NHI3T3 cells = test: Transwell / cell migration assay; type: cell-based, mouse
E-cadherin = test: Immunofluorescence, E-cadherin expression; type: cell-based, mouse; details: NHI3T3 cells, TGF-β1 (10 ng mL^−1) and 9d (50 μM)
α-SMA = test: Immunofluorescence, α-SMA expression; type: cell-based, mouse; details: NHI3T3 cells, TGF-β1 (10 ng mL^−1) and 9d (50 μM)
How it was run: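 NIH3T3 cells grown on coverslips and co-treated with TGF-β1 (10 ng mL−1) and test compound (50 μM) for 24 h. Fixed in 4% paraformaldehyde, then incubated with primary anti-α-SMA overnight at 4 °C. Detected with FITC-conjugated anti-rabbit IgG; nuclei stained with DAPI. Imaged by confocal microscopy; two technical replicates, three biological repeats.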

Solubility in water = type: physicochemical; details: compared with 11a and 11b
KM mice = test: Acute toxicity experiment and histopathologic examination; type: in vivo; details: caudal vein injection, 100/150/300 mg kg^−1
HFL1 = test: CCK8 antiproliferative assay, human fibroblast cell line; type: cell-based; details: for proliferation (fixed cell morphology): HFL1, 0.050 mM for 24 h; for IC50: Homo sapiens, HFL1
How it was run: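 HFL1 human fibroblasts grown in F12K/DMEM with 10% heat-inactivated FBS and penicillin/streptomycin. Cells treated with test compound for 48 h, and viability read by CCK8 absorbance at 450 nm. Curve fitting gave IC50. For morphology, cells were treated for 24 h, fixed, and imaged by light microscopy with a 10× objective.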

NIH3T3 cells [2] = details: pirfenidone, reported in the literature; cited from earlier work
[3] = clinical trials, after administration of pirfenidone; cited from earlier work
[4] = Mus musculus, NIH3T3, NIH3T3 cells, averages ±SD of at least three determinations
[5] = Mus musculus, NIH3T3, NIH3T3 cells

Compound: CC(=O)Nc1ccc(Cn2cc(C(F)(F)F)ccc2=O)cc1 [Compound 9a, N-(4-((2-oxo-5-(Trifluoromethyl)pyridin-1(2H)-yl)methyl)phenyl)acetamide]
- IC50 (NIH3T3 cells [1]; [4]): 132 ± 2.3 µM
- inhibition at 500 µM (NIH3T3 cells [1]; Mus musculus): 68.4%
- inhibition at 1000 µM (NIH3T3 cells [1]; Mus musculus): 86.2%

Compound: TGF-β1: recombinant TGF-β1, key fibrogenic factor used to induce epithelial–mesenchymal transition and cell migration [reference compound]
- cell migration OD value (NHI3T3 cells; TGF-β1 alone, OD value of the control is 1.0): about 1.7

Compound: CC(=O)N(C(C)=O)c1ccc(Cn2cc(C)ccc2=O)cc1 [Compound 9d, N-Acetyl-N-(4-((5-methyl-2-oxopyridin-1(2H)-yl)methyl)phenyl)acetamide]
- IC50 (NIH3T3 cells [1]; [5]): 69 µM
- IC50 (NIH3T3 cells [1]; [4]): 69.1 ± 2.7 µM
- inhibition at 500 µM (NIH3T3 cells [1]; Mus musculus): 88.4%
- inhibition at 1000 µM (NIH3T3 cells [1]; Mus musculus): 98.7%
- proliferation (fixed cell morphology) (NIH3T3 cells [1]): effectively inhibited
- times the anti-fibrosis activity of pirfenidone (NIH3T3 cells [1]; relative to pirfenidone IC50 2.75 mM): more than 40 times
- expression of E-cadherin (E-cadherin): reversed after 9d treatment, higher than the control group
- 3T3 cell migration (transwell) (NHI3T3 cells; 9d 50 μM): markedly inhibited
- cell migration OD value (NHI3T3 cells; 9d + TGF-β1, OD value of the control is 1.0, TGF-β1 alone about 1.7): about 0.8
- cell migration OD value (NHI3T3 cells; 9d alone, 50 μM, OD value of the control is 1.0): about 0.35
- expression of α-SMA (α-SMA): decreased
- solubility in water (Solubility in water): good solubility in water
- histopathology (H&E) of liver, kidney, heart, spleen (KM mice): no pathological abnormalities such as inflammation, injury and necrosis
- proliferation (fixed cell morphology) (HFL1): effectively inhibited
- IC50 (HFL1): 35 µM

Compound: 1-Benzyl-5-(trifluoromethyl)pyridin-2(1H)-one [Compound 7a]
- Inhibition% @ 0.5 mM (NIH3T3 cells [1]; NIH3T3 cells, CCK8, 0.5 mM): 20.58%
- Inhibition% @ 1 mM (NIH3T3 cells [1]; NIH3T3 cells, CCK8, 1 mM): 40.95%
- IC50 (NIH3T3 cells [1]; NIH3T3 cells, averages ±SD of at least three determinations): > 500 µM

Compound: CC(=O)Nc1ccc(-n2cc(C)ccc2=O)cc1 [Compound 4b, N-(4-(5-Methyl-2-oxopyridin-1(2H)-yl)phenyl)acetamide]
- IC50 (NIH3T3 cells [1]; [4]): > 1000 µM
- inhibition at 500 µM (NIH3T3 cells [1]; Mus musculus): 1.3%
- inhibition at 1000 µM (NIH3T3 cells [1]; Mus musculus): 25.7%

Compound: CN1CCN(CC(=O)Nc2ccc(-n3cc(C(F)(F)F)ccc3=O)cc2)CC1 [Compound 5a, 2-(4-Methylpiperazin-1-yl)-N-(4-(2-oxo-5-(trifluoromethyl)pyridin-1(2H)-yl)phenyl)acetamide]
- IC50 (NIH3T3 cells [1]; [4]): 341 ± 7.3 µM
- inhibition at 500 µM (NIH3T3 cells [1]; Mus musculus): 51.8%
- inhibition at 1000 µM (NIH3T3 cells [1]; Mus musculus): 62.4%

Compound: CC(=O)Nc1ccc(-n2cc(C(F)(F)F)ccc2=O)cc1 [Compound 4a, N-(4-(2-oxo-5-(Trifluoromethyl)pyridin-1(2H)-yl)phenyl)acetamide]
- IC50 (NIH3T3 cells [1]; [4]): > 1000 µM
- inhibition at 500 µM (NIH3T3 cells [1]; Mus musculus): 10.4%
- inhibition at 1000 µM (NIH3T3 cells [1]; Mus musculus): 32.6%

Compound: Cc1ccc(=O)n(-c2ccc(NC(=O)[C@@H](C)N(C)C)cc2)c1 [Compound 5c, (R)-2-(Dimethylamino)-N-(4-(5-methyl-2-oxopyridin-1(2H)-yl)phenyl)propanamide]
- IC50 (NIH3T3 cells [1]; [5]): 490 µM
- IC50 (NIH3T3 cells [1]; [4]): 490.2 ± 2.7 µM
- inhibition at 500 µM (NIH3T3 cells [1]; Mus musculus): 26.8%
- inhibition at 1000 µM (NIH3T3 cells [1]; Mus musculus): 52.9%

Compound: CC(=O)N(C)c1ccc(Cn2cc(C(F)(F)F)ccc2=O)cc1 [Compound 11a, N-Methyl-N-(4-((2-oxo-5-(trifluoromethyl)pyridin-1(2H)-yl)methyl)phenyl)acetamide]
- IC50 (NIH3T3 cells [1]; [4]): 146 ± 5.5 µM
- inhibition at 500 µM (NIH3T3 cells [1]; Mus musculus): 67.9%
- inhibition at 1000 µM (NIH3T3 cells [1]; Mus musculus): 78.5%

Compound: CC(=O)N(C)c1ccc(Cn2cc(C)ccc2=O)cc1 [Compound 11b, N-Methyl-N-(4-((5-methyl-2-oxopyridin-1(2H)-yl)methyl)phenyl)acetamide]
- IC50 (NIH3T3 cells [1]; [4]): 140 ± 9.8 µM
- inhibition at 500 µM (NIH3T3 cells [1]; Mus musculus): 66.7%
- inhibition at 1000 µM (NIH3T3 cells [1]; Mus musculus): 79.4%

Compound: CN(C)CC(=O)Nc1ccc(-n2cc(C(F)(F)F)ccc2=O)cc1 [Compound 5b, 2-(Dimethylamino)-N-(4-(2-oxo-5-(trifluoromethyl)pyridin-1(2H)-yl)phenyl)acetamide]
- IC50 (NIH3T3 cells [1]; [4]): > 500 µM
- inhibition at 500 µM (NIH3T3 cells [1]; Mus musculus): 34.2%
- inhibition at 1000 µM (NIH3T3 cells [1]; Mus musculus): 45.8%

Compound: CN(C)CC(=O)Nc1ccc(Cn2cc(C(F)(F)F)ccc2=O)cc1 [Compound 10d, 2-(Dimethylamino)-N-(4-((2-oxo-5-(trifluoromethyl)pyridin-1(2H)-yl)methyl)phenyl)acetamide]
- IC50 (NIH3T3 cells [1]; [4]): 273.1 ± 1.5 µM
- inhibition at 500 µM (NIH3T3 cells [1]; Mus musculus): 52.4%
- inhibition at 1000 µM (NIH3T3 cells [1]; Mus musculus): 71.3%

Compound: CC(=O)N(C(C)=O)c1ccc(Cn2cc(C(F)(F)F)ccc2=O)cc1 [Compound 9b, N-Acetyl-N-(4-((2-oxo-5-(trifluoromethyl)pyridin-1(2H)-yl)methyl)phenyl)acetamide]
- IC50 (NIH3T3 cells [1]; [5]): 87 µM
- IC50 (NIH3T3 cells [1]; [4]): 87.5 ± 0.7 µM
- inhibition at 500 µM (NIH3T3 cells [1]; Mus musculus): 80.6%
- inhibition at 1000 µM (NIH3T3 cells [1]; Mus musculus): 90.5%
- proliferation (fixed cell morphology) (NIH3T3 cells [1]): effectively inhibited
- solubility in water (Solubility in water): good solubility in water
- proliferation (fixed cell morphology) (HFL1): effectively inhibited
- IC50 (HFL1): 48 µM

Compound: CN1CCN(CC(=O)Nc2ccc(Cn3cc(C(F)(F)F)ccc3=O)cc2)CC1 [Compound 10a, 2-(4-Methylpiperazin-1-yl)-N-(4-((2-oxo-5-(trifluoromethyl)pyridin-1(2H)-yl)methyl)phenyl)acetamide]
- IC50 (NIH3T3 cells [1]; [4]): 246.3 ± 1.8 µM
- inhibition at 500 µM (NIH3T3 cells [1]; Mus musculus): 66.5%
- inhibition at 1000 µM (NIH3T3 cells [1]; Mus musculus): 87.7%

Compound: CC(=O)Nc1ccc(Cn2cc(C)ccc2=O)cc1 [Compound 9c, N-(4-((5-Methyl-2-oxopyridin-1(2H)-yl)methyl)phenyl)acetamide]
- IC50 (NIH3T3 cells [1]; [4]): 113 ± 1.9 µM
- inhibition at 500 µM (NIH3T3 cells [1]; Mus musculus): 72.5%
- inhibition at 1000 µM (NIH3T3 cells [1]; Mus musculus): 89%

Compound: Cc1ccc(=O)n(-c2ccccc2)c1 [pirfenidone, 5-methyl-1-phenyl-2[1H]-pyridone, reference compound]
- IC50 (NIH3T3 cells [1]; [4]): > 1000 µM
- inhibition at 500 µM (NIH3T3 cells [1]; Mus musculus): 17.9%
- inhibition at 1000 µM (NIH3T3 cells [1]; Mus musculus): 35.7%
- IC50 (NIH3T3 cells [2]): 2750 µM
- incidence of photo-sensitivity [3]: 51.7%
